According to ChEMBL document CHEMBL1687874, “Anti-tubercular agents. Part 6: synthesis and antimycobacterial activity of novel arylsulfonamido conjugated oxazolidinones” (Eur J Med Chem, 2011):
In brackets after ≈: the same amount, converted by molar mass.

Tests used:
[1] = tested on: Mycobacterium tuberculosis; assay: Antimycobacterial activity against Mycobacterium tuberculosis H37Rv after 3 to 4 weeks by microplate alamar blue assay; type: functional
HFF = assay: Cytotoxicity against human HFF cells after 24 hrs by MTT assay; type: cell-based
Method in brief: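 Human foreskin fibroblasts in DMEM with 10% FCS exposed to test material for 24 h at 37 °C in CO2 incubator. MTT then added, 3 h further at 37 °C. Formazan read at 565 nm; percent cytotoxicity relative to untreated cells, reported as IC50.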

[2] = Selectivity index, ratio of IC50 for human HFF cells to MIC for Mycobacterium tuberculosis H37Rv; type: functional
Method in brief: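 SI computed as IC50 on HFF cells (24 h MTT) divided by MIC against M. tuberculosis H37Rv (3–4 week microdilution, […]).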

Compound	MIC [1]	IC50 (HFF)	Selectivity Index [2]
CN1C(NC[C@H]2CN(c3ccc(N4CCOCC4)c(F)c3)C(=O)O2)=NS(=O)(=O)c2ccccc21	> 6.25 µg/mL		
CCN1C(NC[C@H]2CN(c3ccc(N4CCOCC4)c(F)c3)C(=O)O2)=NS(=O)(=O)c2ccccc21	> 6.25 µg/mL		
O=C1O[C@@H](CNC2=NS(=O)(=O)c3ccccc3N2c2ccccc2)CN1c1ccc(N2CCOCC2)c(F)c1	> 6.25 µg/mL		
CN1C(NC[C@H]2CN(c3ccc(N4CCSCC4)c(F)c3)C(=O)O2)=NS(=O)(=O)c2ccccc21	> 6.25 µg/mL		
CCN1C(NC[C@H]2CN(c3ccc(N4CCSCC4)c(F)c3)C(=O)O2)=NS(=O)(=O)c2ccccc21	> 6.25 µg/mL		
O=C1O[C@@H](CNC2=NS(=O)(=O)c3ccccc3N2c2ccccc2)CN1c1ccc(N2CCSCC2)c(F)c1	> 6.25 µg/mL		
O=C1O[C@@H](CNS(=O)(=O)c2ccccc2)CN1c1ccc(N2CCOCC2)c(F)c1	> 6.25 µg/mL		
O=C1O[C@@H](CNS(=O)(=O)c2ccc(Cl)cc2)CN1c1ccc(N2CCOCC2)c(F)c1	> 6.25 µg/mL		
O=C1O[C@@H](CNS(=O)(=O)c2ccc(F)cc2)CN1c1ccc(N2CCOCC2)c(F)c1	1 µg/mL (≈ 2.21 µM)	> 100 µM	>100
Cc1ccc(S(=O)(=O)NC[C@H]2CN(c3ccc(N4CCOCC4)c(F)c3)C(=O)O2)cc1	> 6.25 µg/mL		
CC(=O)NC[C@H]1CN(c2ccc(N3CCN(C4=NS(=O)(=O)c5ccccc5N4C)CC3)c(F)c2)C(=O)O1	1 µg/mL (≈ 1.88 µM)	> 100 µM	>100
CCN1C(N2CCN(c3ccc(N4C[C@H](CNC(C)=O)OC4=O)cc3F)CC2)=NS(=O)(=O)c2ccccc21	1 µg/mL (≈ 1.84 µM)	> 50 µM	>50
CC(=O)NC[C@H]1CN(c2ccc(N3CCN(C4=NS(=O)(=O)c5ccccc5N4c4ccccc4)CC3)c(F)c2)C(=O)O1	6.25 µg/mL (≈ 10.5 µM)	> 50 µM	>8
CN1C(NC[C@H]2CN(c3ccc(N4CCN(C(=O)/C=C/c5ccc(-c6ccc(Cl)cc6)o5)CC4)c(F)c3)C(=O)O2)=NS(=O)(=O)c2ccccc21	> 6.25 µg/mL		
CCN1C(NC[C@H]2CN(c3ccc(N4CCN(C(=O)/C=C/c5ccc(-c6ccc(Cl)cc6)o5)CC4)c(F)c3)C(=O)O2)=NS(=O)(=O)c2ccccc21	> 6.25 µg/mL		
O=C(/C=C/c1ccc(-c2ccc(Cl)cc2)o1)N1CCN(c2ccc(N3C[C@H](CNC4=NS(=O)(=O)c5ccccc5N4c4ccccc4)OC3=O)cc2F)CC1	> 6.25 µg/mL		
CC(=O)NC[C@H]1CN(c2ccc(N3CCOCC3)c(F)c2)C(=O)O1 [LINEZOLID]	2 µg/mL (≈ 5.93 µM)		
CO[C@H]1/C=C/O[C@@]2(C)Oc3c(C)c(O)c4c(O)c(c(/C=N/N5CCN(C)CC5)c(O)c4c3C2=O)NC(=O)/C(C)=C\C=C\[C@H](C)[C@H](O)[C@@H](C)[C@@H](O)[C@@H](C)[C@H](OC(C)=O)[C@@H]1C [RIFAMPIN]	0.12 µg/mL (≈ 0.146 µM)		
